In brackets after ≈: the same amount, converted by molar mass.
How the values were obtained:
Assay type in all cases: functional
Bacillus subtilis [1] = experiment: Antibacterial activity against Bacillus subtilis NCIM 2063 after 24 hrs by microdilution susceptibility method; details: NCIM 2063, 24 h
How it was run: (§1)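 This is a microdilution susceptibility test. Organism suspensions are inoculated into wells holding the dilution series, then incubated at 36 °C for 24 h (bacteria) or 48 h (fungi). MIC is the lowest concentration giving no turbidity, i.e. complete inhibition of visible growth.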

Curvularia lunata [2] = experiment: Antifungal activity against Curvularia lunata NCIM 716 after 48 hrs by microdilution susceptibility method; details: NCIM 716, 48 h; how it was run: as §1
Fusarium solani [3] = experiment: Antifungal activity against Fusarium solani NCIM 1330 after 48 hrs by microdilution susceptibility method; details: NCIM 1330, 48 h; how it was run: as §1
Fusarium solani [4] = experiment: Antifungal activity against Fusarium solani NCIM 1330 at 200 ug/disk after 48 hrs by agar disc-diffusion method; details: NCIM 1330, 48 h, read-out: DIZ
How it was run: (§2)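 Sterile 6 mm filter-paper discs are soaked in compound solution in DMSO and placed on nutrient agar plates already inoculated with each organism. Plates are incubated at 37 °C. The diameter of the growth-inhibition zone is read after 24 h for bacteria and after 48 h for fungi.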

Bacillus subtilis [5] = experiment: Antibacterial activity against Bacillus subtilis NCIM 2063 at 100 ug/disk after 24 hrs by agar disc-diffusion method; details: NCIM 2063, 24 h, read-out: DIZ; how it was run: as §2
Klebsiella pneumoniae [6] = experiment: Antibacterial activity against Klebsiella pneumoniae NCIM 2957 at 100 ug/disk after 24 hrs by agar disc-diffusion method; details: NCIM 2957, 24 h, read-out: DIZ; how it was run: as §2
Fusarium solani [7] = experiment: Antifungal activity against Fusarium solani NCIM 1330 at 100 ug/disk after 48 hrs by agar disc-diffusion method; details: NCIM 1330, 48 h, read-out: DIZ; how it was run: as §2
Proteus vulgaris [8] = experiment: Antibacterial activity against Proteus vulgaris NCIM 2027 at 200 ug/disk after 24 hrs by agar disc-diffusion method; details: NCIM 2027, 24 h, read-out: DIZ; how it was run: as §2
Proteus vulgaris [9] = experiment: Antibacterial activity against Proteus vulgaris NCIM 2027 at 100 ug/disk after 24 hrs by agar disc-diffusion method; details: NCIM 2027, 24 h, read-out: DIZ; how it was run: as §2
Klebsiella pneumoniae [10] = experiment: Antibacterial activity against Klebsiella pneumoniae NCIM 2957 after 24 hrs by microdilution susceptibility method; details: NCIM 2957, 24 h; how it was run: as §1
Klebsiella pneumoniae [11] = experiment: Antibacterial activity against Klebsiella pneumoniae NCIM 2957 at 200 ug/disk after 24 hrs by agar disc-diffusion method; details: NCIM 2957, 24 h, read-out: DIZ; how it was run: as §2
Proteus vulgaris [12] = experiment: Antibacterial activity against Proteus vulgaris NCIM 2027 after 24 hrs by microdilution susceptibility method; details: NCIM 2027, 24 h; how it was run: as §1
Aspergillus niger [13] = experiment: Antifungal activity against Aspergillus niger NCIM 596 at 100 ug/disk after 48 hrs by agar disc-diffusion method; details: NCIM 596, 48 h, read-out: DIZ; how it was run: as §2
Staphylococcus aureus [14] = experiment: Antibacterial activity against Staphylococcus aureus NCIM 5021 after 24 hrs by microdilution susceptibility method; details: NCIM 5021, 24 h; how it was run: as §1
Staphylococcus aureus [15] = experiment: Antibacterial activity against Staphylococcus aureus NCIM 5021 at 100 ug/disk after 24 hrs by agar disc-diffusion method; details: NCIM 5021, 24 h, read-out: DIZ; how it was run: as §2
Staphylococcus aureus [16] = experiment: Antibacterial activity against Staphylococcus aureus NCIM 5021 at 200 ug/disk after 24 hrs by agar disc-diffusion method; details: NCIM 5021, 24 h, read-out: DIZ; how it was run: as §2
Curvularia lunata [17] = experiment: Antifungal activity against Curvularia lunata NCIM 716 at 200 ug/disk after 48 hrs by agar disc-diffusion method; details: NCIM 716, 48 h, read-out: DIZ; how it was run: as §2
Aspergillus niger [18] = experiment: Antifungal activity against Aspergillus niger NCIM 596 after 48 hrs by microdilution susceptibility method; details: NCIM 596, 48 h; how it was run: as §1
Curvularia lunata [19] = experiment: Antifungal activity against Curvularia lunata NCIM 716 at 100 ug/disk after 48 hrs by agar disc-diffusion method; details: NCIM 716, 48 h, read-out: DIZ; how it was run: as §2
Bacillus subtilis [20] = experiment: Antibacterial activity against Bacillus subtilis NCIM 2063 at 200 ug/disk after 24 hrs by agar disc-diffusion method; details: NCIM 2063, 24 h, read-out: DIZ; how it was run: as §2
Aspergillus niger [21] = experiment: Antifungal activity against Aspergillus niger NCIM 596 at 200 ug/disk after 48 hrs by agar disc-diffusion method; details: NCIM 596, 48 h, read-out: DIZ; how it was run: as §2

| Structure (SMILES) | MIC (Bacillus subtilis [1]) | MIC (Curvularia lunata [2]) | MIC (Fusarium solani [3]) | zone of inhibition at 200 µg/disc (Fusarium solani [4]) | zone of inhibition at 100 µg/disc (Bacillus subtilis [5]) | zone of inhibition at 100 µg/disc (Klebsiella pneumoniae [6]) | zone of inhibition at 100 µg/disc (Fusarium solani [7]) | zone of inhibition at 200 µg/disc (Proteus vulgaris [8]) | zone of inhibition at 100 µg/disc (Proteus vulgaris [9]) | MIC (Klebsiella pneumoniae [10]) | zone of inhibition at 200 µg/disc (Klebsiella pneumoniae [11]) | MIC (Proteus vulgaris [12]) | zone of inhibition at 100 µg/disc (Aspergillus niger [13]) | MIC (Staphylococcus aureus [14]) | zone of inhibition at 100 µg/disc (Staphylococcus aureus [15]) | zone of inhibition at 200 µg/disc (Staphylococcus aureus [16]) | zone of inhibition at 200 µg/disc (Curvularia lunata [17]) | MIC (Aspergillus niger [18]) | zone of inhibition at 100 µg/disc (Curvularia lunata [19]) | zone of inhibition at 200 µg/disc (Bacillus subtilis [20]) | further results |
| --- | --- | --- | --- | --- | --- | --- | --- | --- | --- | --- | --- | --- | --- | --- | --- | --- | --- | --- | --- | --- | --- |
| O=S(=O)(Cc1ccc(Cl)cc1)Cc1nnc(-c2ccccc2)s1 | 200 µg/mL (≈ 548 µM) | 200 µg/mL (≈ 548 µM) | 200 µg/mL (≈ 548 µM) | 27 mm | 24 mm | 19 mm | 24 mm | 22 mm | 17 mm | 200 µg/mL (≈ 548 µM) | 23 mm | 200 µg/mL (≈ 548 µM) | 17 mm | 100 µg/mL (≈ 274 µM) | 28 mm | 30 mm | 25 mm | 200 µg/mL (≈ 548 µM) | 23 mm | 28 mm | zone of inhibition at 200 µg/disc (Aspergillus niger [21]): 20 mm |
| Nn1c(CS(=O)(=O)Cc2ccccc2)nnc1-c1ccccc1 | 400 µg/mL (≈ 1220 µM) | 200 µg/mL (≈ 609 µM) | 200 µg/mL (≈ 609 µM) | 21 mm | 23 mm | 18 mm | 19 mm | 22 mm | 17 mm | 200 µg/mL (≈ 609 µM) | 22 mm | 200 µg/mL (≈ 609 µM) | 17 mm | 400 µg/mL (≈ 1220 µM) | 22 mm | 24 mm | 24 mm | 400 µg/mL (≈ 1220 µM) | 22 mm | 26 mm | zone of inhibition at 200 µg/disc (Aspergillus niger [21]): 21 mm |
| O=S(=O)(Cc1ccc(Cl)cc1)Cc1nnc(-c2ccccc2Cl)s1 | 100 µg/mL (≈ 250 µM) | 100 µg/mL (≈ 250 µM) | 100 µg/mL (≈ 250 µM) | 31 mm | 27 mm | 20 mm | 28 mm | 23 mm | 20 mm | 100 µg/mL (≈ 250 µM) | 24 mm | 200 µg/mL (≈ 501 µM) | 20 mm | 50 µg/mL (≈ 125 µM) | 29 mm | 33 mm | 27 mm | 100 µg/mL (≈ 250 µM) | 25 mm | 31 mm | zone of inhibition at 200 µg/disc (Aspergillus niger [21]): 23 mm |
| O=S(=O)(Cc1nnc(-c2ccccc2Cl)s1)c1ccc(Cl)cc1 | 200 µg/mL (≈ 519 µM) | 200 µg/mL (≈ 519 µM) | 200 µg/mL (≈ 519 µM) | 24 mm | 19 mm | 16 mm | 20 mm | 21 mm | 19 mm | 400 µg/mL (≈ 1040 µM) | 19 mm | 400 µg/mL (≈ 1040 µM) | 17 mm | 200 µg/mL (≈ 519 µM) | 21 mm | 23 mm | 22 mm | 200 µg/mL (≈ 519 µM) | 19 mm | 23 mm | zone of inhibition at 200 µg/disc (Aspergillus niger [21]): 21 mm |
| O=S(=O)(Cc1ccccc1)Cc1nnc(-c2ccccc2Cl)s1 | 200 µg/mL (≈ 548 µM) | 200 µg/mL (≈ 548 µM) | 200 µg/mL (≈ 548 µM) | 23 mm | 25 mm | 19 mm | 20 mm | 22 mm | 18 mm | 200 µg/mL (≈ 548 µM) | 23 mm | 200 µg/mL (≈ 548 µM) | 16 mm | 100 µg/mL (≈ 274 µM) | 26 mm | 29 mm | 21 mm | 200 µg/mL (≈ 548 µM) | 19 mm | 28 mm | zone of inhibition at 200 µg/disc (Aspergillus niger [21]): 19 mm |
| O=S(=O)(Cc1ccccc1)Cc1nnc(-c2ccccc2)s1 | 200 µg/mL (≈ 605 µM) | 200 µg/mL (≈ 605 µM) | 200 µg/mL (≈ 605 µM) | 20 mm | 22 mm | 17 mm | 18 mm | 24 mm | 16 mm | 200 µg/mL (≈ 605 µM) | 22 mm | 400 µg/mL (≈ 1210 µM) | 16 mm | 200 µg/mL (≈ 605 µM) | 24 mm | 29 mm | 23 mm | 200 µg/mL (≈ 605 µM) | 21 mm | 25 mm | zone of inhibition at 200 µg/disc (Aspergillus niger [21]): 19 mm |
| Nn1c(CS(=O)(=O)c2ccc(Cl)cc2)nnc1-c1ccccc1Cl | 400 µg/mL (≈ 1040 µM) | 200 µg/mL (≈ 522 µM) | 200 µg/mL (≈ 522 µM) | 27 mm | 16 mm | 18 mm | 24 mm | 20 mm | 19 mm | 400 µg/mL (≈ 1040 µM) | 20 mm | 400 µg/mL (≈ 1040 µM) | 20 mm | 400 µg/mL (≈ 1040 µM) | 19 mm | 23 mm | 25 mm | 400 µg/mL (≈ 1040 µM) | 23 mm | 18 mm | zone of inhibition at 200 µg/disc (Aspergillus niger [21]): 24 mm |
| Nn1c(CS(=O)(=O)c2ccc(Cl)cc2)nnc1-c1ccccc1 | 400 µg/mL (≈ 1150 µM) | 200 µg/mL (≈ 573 µM) | 200 µg/mL (≈ 573 µM) | 24 mm | 17 mm | 17 mm | 21 mm | 21 mm | 18 mm | – | 19 mm | 400 µg/mL (≈ 1150 µM) | 19 mm | 400 µg/mL (≈ 1150 µM) | 19 mm | 23 mm | 25 mm | 200 µg/mL (≈ 573 µM) | 22 mm | 20 mm | zone of inhibition at 200 µg/disc (Aspergillus niger [21]): 22 mm |
| O=C(N[C@H](CO)[C@H](O)c1ccc([N+](=O)[O-])cc1)C(Cl)Cl [CHLORAMPHENICOL] | 6.25 µg/mL (≈ 19.3 µM) | – | – | – | 38 mm | 37 mm | – | 45 mm | 42 mm | 6.25 µg/mL (≈ 19.3 µM) | 42 mm | 12.5 µg/mL (≈ 38.7 µM) | – | 6.25 µg/mL (≈ 19.3 µM) | 35 mm | 41 mm | – | – | – | 44 mm | – |
| Nn1c(CS(=O)(=O)Cc2ccc(Cl)cc2)nnc1-c1ccccc1 | 100 µg/mL (≈ 276 µM) | 200 µg/mL (≈ 551 µM) | 100 µg/mL (≈ 276 µM) | 26 mm | 28 mm | 27 mm | 24 mm | 29 mm | 26 mm | 200 µg/mL (≈ 551 µM) | 29 mm | 200 µg/mL (≈ 551 µM) | 18 mm | 100 µg/mL (≈ 276 µM) | 27 mm | 31 mm | 27 mm | 200 µg/mL (≈ 551 µM) | 24 mm | 33 mm | zone of inhibition at 200 µg/disc (Aspergillus niger [21]): 20 mm |
